# Hits are enriched below; roughly 2.9% of the tested compounds scored in any of these assays.
# CAL PDZ FP-1 = blocks peptide binding to the human CAL PDZ domain; Q9HD26; purified CAL PDZ, TMR-peptide fluorescence polarization, 1 h; inhibition, % at 24.9 µM; actives 0.92% (n = 300,000); AID 602252;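 active = mean inhibition of at least 30% with at least half of replicates also reaching 30%; inconclusive = no clear call, values can overlap the other calls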;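 also: 0% = DMSO neutral control and 100% = excess unlabeled competitor peptide PRC23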
# CAL PDZ FP-2 = inhibitors of human CAL PDZ peptide binding; Q9HD26; purified CAL PDZ, TMR-peptide fluorescence polarization, 1 h; inhibition, % at 20 µM; actives 0.02% (n = 330,000);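 active = highest replicate inhibition of at least 40%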;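 also: plate controls were DMSO neutral control wells for no effect and unlabeled competitor peptide control wells for full effect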
#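 Control set: unlabelled peptide and DMSO controls / Material: purified CerCALP PDZ construct / Timing: 1 h incubation at room temperature before polarization reading / Doses: 20 µM, one dose / Detection: fluorescence polarization (mP)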
# ERAP1 HTS inh = ERAP1 (human) enzyme inhibition | inhibition, % at 10.7 µM | actives 0.15% (n = 340,000) | recombinant ERAP1, Leu-AMC fluorescence, 60 min;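 active = mean replicate inhibition of at least 30%, or all replicates individually reaching that 30% level; inactive = mean below 30% and not every replicate reaching it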;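 also: 0% = neutral control wells and 100% = L-leucinethiol positive control wells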
# SIRT5 inh = inhibitors of human sirtuin-5 desuccinylase; inhibition, % at 15 µM; Purified SirT5, succinyl-peptide AMC, trypsin-coupled fluorescence; AID 652115; Q9NXA8; actives 1.1% (n = 330,000); in the data active = inhibition above about 15%; inconclusive = no clear call, values can overlap the other calls
# Target sequence (Q9NXA8 whole entry, looked up): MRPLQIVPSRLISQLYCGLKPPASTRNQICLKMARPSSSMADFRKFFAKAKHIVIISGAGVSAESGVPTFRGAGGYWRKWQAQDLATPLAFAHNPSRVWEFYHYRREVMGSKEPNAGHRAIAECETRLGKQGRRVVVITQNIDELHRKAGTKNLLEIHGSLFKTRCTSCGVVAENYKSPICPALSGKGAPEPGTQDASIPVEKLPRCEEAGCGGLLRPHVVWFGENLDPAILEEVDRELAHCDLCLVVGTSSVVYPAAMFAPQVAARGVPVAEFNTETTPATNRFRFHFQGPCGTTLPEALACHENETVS
# S100A4 MyoIIA = inhibitors of human S100A4 binding to myosin IIA peptide. P26447. S100A4/TAMRA-MyoIIA peptide fluorescence polarization. inhibition, % at 10.7 µM. actives 0.14% (n = 360,000). AID 652163;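 active = mean inhibition of at least 70% across replicates, with every replicate also reaching that level; inconclusive = mean inhibition reaches 70% but some replicates fall short; inactive = mean inhibition below 70%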
# Target sequence (P26447 whole entry, looked up): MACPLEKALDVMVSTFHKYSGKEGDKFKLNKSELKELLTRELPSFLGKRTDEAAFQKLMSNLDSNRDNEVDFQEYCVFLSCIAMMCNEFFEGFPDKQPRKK
#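 Test system: S100A4 monomer protein; Medium: HEPES pH 7.2 with CaCl2, KCl, NaCl, DTT, Triton; Probe or stimulus: TAMRA-labelled myosin IIA heavy-chain peptide probe, 5 nM; Doses: one dose per compound; Times: polarization read 5 min after assay mix addition, stable 5–60 min; Benchmarks: neutral control DMSO, positive control TFP.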
# DENV2 CPE rescue = inhibitors of DENV2 cytopathic effect. DENV2-infected cells, cytopathic effect rescue, plate reader. CPE inhibition, % at 9.99 µM. actives 1.7% (n = 350,000); in the data active = CPE inhibition above about 20%, passing the limit was not always enough; inconclusive = no clear call, values can overlap the other calls; tested in BHK-21 cells;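 also: 0% = median of neutral control wells and 100% = median of positive control wells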
# Starred values were filed as active, the others as inactive; ? = inconclusive; nt = no result shown; ! = a repeat was not active.
SMILES,CAL PDZ FP-1,CAL PDZ FP-2,ERAP1 HTS inh,SIRT5 inh,S100A4 MyoIIA,DENV2 CPE rescue
O=C(Cc1ccccc1)Nc1cccc([N+](=O)[O-])c1,4,-1,5,-9,-3,4
C[C@H](CO)N1C[C@H](C)[C@@H](CN(C)Cc2ccc3c(c2)OCO3)Oc2ccc(NC(=O)c3ccncc3)cc2CC1=O,nt,nt,-1,0,3,29*
Cc1ccc(S(=O)(=O)Nc2ccc3c(c2)C(=O)N([C@H](C)CO)C[C@H](C)[C@H](CN(C)C(=O)Nc2ccc(C(F)(F)F)cc2)OCCCC[C@H](C)O3)cc1,nt,nt,5,0,1,53*
CC(C)(C)NC(=O)CCSc1nnc(-c2ccco2)o1,111*,16,-5,1,-2,nt
COc1ccc(NC(=O)Nc2ccc3c(c2)CC(=O)N([C@H](C)CO)C[C@@H](C)[C@H](CN(C)C(=O)Nc2ccccc2)O3)cc1,-2,0,-1,-1,0,3
Cc1noc(C)c1NC(=O)N(C)C[C@@H]1OCCCC[C@@H](C)Oc2ccc(NS(=O)(=O)c3ccccc3)cc2C(=O)N([C@@H](C)CO)C[C@H]1C,nt,nt,-3,-2,0,1
O=C(CSc1ccccn1)Nc1cccc2ccccc12,-5,18,88*,-3,-6,-3
O=C(c1ccc(S(=O)(=O)N2CCCC2)cc1)N1CCN(Cc2ccc3c(c2)OCO3)CC1,0,-3,nt,nt,nt,nt
C[C@@H]1CN([C@H](C)CO)S(=O)(=O)c2ccc(C#CC(C)(C)O)cc2O[C@H]1CN(C)Cc1ccccc1,nt,nt,-1,2,-7,-5
Cc1noc(C)c1S(=O)(=O)Nc1ccc2c(c1)CC(=O)N([C@H](C)CO)C[C@H](C)[C@@H](CN(C)Cc1ccc(C(=O)Nc3ccccc3N)cc1)O2,nt,nt,3,9,-9,40*
O=C(C[C@@H]1CC[C@@H](NC(=O)C2CCC2)[C@@H](CO)O1)NC1CCC1,nt,nt,-3,-2,3,-7
CCCC(=O)N1CC2(CCN(C(=O)C3CCC3)CC2)c2c(n(C)c3cc(OC)ccc23)[C@@H]1CO,nt,nt,nt,nt,nt,22*
O=C(CCN1CCCCC1)N[C@@H]1CC[C@H](CCNC(=O)c2cc(Cl)cc(Cl)c2)O[C@H]1CO,nt,nt,-3,0,4,0
O=C(NNc1nc(N2CCOCC2)nc(N2CCOCC2)n1)Nc1ccc(Cl)cc1,nt,nt,0,15*,-4,2
O=C(c1cccc(F)c1)N1CCCC(C(=O)N2CCCCC2)C1 (stereo unspecified),0,-1,1,22*,-2,0
O=C(c1ccc2c(c1)OCO2)N1CC(=O)N2[C@H](CO)[C@H](c3ccc(C#CCC4CCCC4)cc3)[C@@H]2C1,nt,nt,-4,26*,5,2
CNCCCNC(=O)c1ccc(/C=N/O)nc1,3,-17,0,0,5,3
C[C@H](CO)N1C[C@H](C)[C@@H](CN(C)C(=O)Nc2cccc3ccccc23)Oc2ccc(NC(=O)Cc3cn(C)c4ccccc34)cc2CC1=O,nt,nt,1,4,-1,9
COc1ccc(NC(=O)c2ccccc2NS(=O)(=O)c2ccc(C)cc2)c([N+](=O)[O-])c1,0,-2,nt,nt,nt,nt
Cc1cn2c(N)c(C=C3C=C(Cl)C(=O)C(Cl)=C3)c(=O)nc2s1,13,2,0,20*,-7,16
CC[C@]12c3[nH]c4cc(-c5ccco5)ccc4c3CCN1C(=O)[C@@H](CC(=O)NC(C)(C)C)C[C@@H]2C(=O)N1CCN(C(=O)C2CC2)CC1,nt,-4,-7,-4,-12,43*
CCOc1ccc(N(CC(=O)Nc2ccc(C)c(F)c2)C2=NC3CS(=O)(=O)CC3S2)cc1 (stereo unspecified),-1,-3,5,15*,-1,-8
C[C@@H]1CCCCO[C@H](CN(C)Cc2ccc(C(F)(F)F)cc2)[C@@H](C)CN([C@H](C)CO)C(=O)c2cc(NS(=O)(=O)c3ccc(F)cc3)ccc2O1,nt,nt,0,2,1,-15
N#Cc1cccc(-c2ccc(C3[C@H]4CNC[C@@H]3N4C(=O)Nc3ccc(F)cc3)cc2)c1 (stereo partly specified),nt,nt,1,-3,-19,23*!
Cc1noc(C)c1S(=O)(=O)Nc1ccc2c(c1)C(=O)N([C@@H](C)CO)C[C@@H](C)[C@H](CN(C)Cc1ccc(C(=O)O)cc1)OCCCC[C@H](C)O2,nt,nt,-6,-1,-17,24*
SMILES,CAL PDZ FP-1,CAL PDZ FP-2,ERAP1 HTS inh,SIRT5 inh,S100A4 MyoIIA,DENV2 CPE rescue
CCCC#Cc1ccc2c(c1)O[C@H](CN(C)C(=O)Nc1ccc(OC)cc1)[C@@H](C)CN([C@@H](C)CO)S2(=O)=O,nt,nt,0,18*,-8,?
C[C@@H]1CCCCO[C@H](CN(C)C(=O)C2CCCCC2)[C@H](C)CN([C@H](C)CO)C(=O)c2cc(NC(=O)Nc3cccc4ccccc34)ccc2O1,nt,nt,-3,2,16,-12
C[C@H](O)C#Cc1ccc([C@@H]2[C@@H](CO)N3CCCCN(C(=O)Nc4ccccc4)C[C@@H]23)cc1,nt,nt,0,2,9,1
O=C(c1ccccc1F)N1CC(=O)N2[C@H](CO)[C@@H](c3ccc(C#Cc4ccc(F)cc4)cc3)[C@H]2C1,nt,nt,0,0,-2,?
O=C(Cc1ccccc1)N[C@H]1CC[C@H](CC(=O)N2CCCCC2)O[C@H]1CO,nt,nt,-1,8,13,-2
COC(=O)[C@]1(CO)N=C(c2ccc(OCCCO)cc2)O[C@@H]1c1ccccc1CN=[N+]=[N-],nt,nt,0,11,-31,51*
CC(C)NC(=O)N(C)C[C@@H]1Oc2ccc(NC(=O)Nc3ccc4c(c3)OCO4)cc2CC(=O)N([C@@H](C)CO)C[C@@H]1C,nt,nt,-3,2,3,-2
C[C@@H]1CN([C@@H](C)CO)C(=O)c2cc(NC(=O)Cn3cnnn3)ccc2O[C@@H]1CN(C)Cc1ccc(Cl)c(Cl)c1,nt,nt,-3,-3,-27,52*
Cc1ccc(S(=O)(=O)N(C)C[C@H]2Oc3ccc(NC(=O)Nc4ccc(C(F)(F)F)cc4)cc3C(=O)N([C@H](C)CO)C[C@H]2C)cc1,nt,nt,-5,7,22,44*
Nc1c(C(=O)c2ccc(Cl)cc2)sc2nsc(SCCN3CCOCC3)c12,-5,2,-1,-1,-3,-9
O=C(N[C@H]1CC[C@@H](CCNS(=O)(=O)c2ccc(F)cc2)O[C@H]1CO)C1CCCC1,nt,nt,-1,0,1,21*
O=C(C[C@H]1CC[C@@H]2[C@H](COC[C@@H](O)CN2Cc2cccc(F)c2)O1)NCCc1ccncc1,nt,nt,2,-3,-7,-1
C[C@@H]1CCCCO[C@H](CN(C)C(=O)Nc2ccccc2)[C@@H](C)CN([C@@H](C)CO)C(=O)c2cc(NC(=O)c3ccccc3)ccc2O1,nt,nt,1,-4,-7,-6
C[C@@H]1CN([C@@H](C)CO)C(=O)Cc2cc(NC(=O)CCN3CCOCC3)ccc2O[C@H]1CN(C)Cc1ccc(-c2ccccc2)cc1,nt,nt,-5,9,-5,32*

# Assay outcomes from PubChem BioAssay.
